From ChEMBL document CHEMBL3997782, “Methoxylated 2'-hydroxychalcones as antiparasitic hit compounds” (Eur J Med Chem, 2017)
Values after ≈ are worked out from the molar mass of the structure shown.

What was measured:
CYP2C19 = CYP2C19 (Homo sapiens, UniProt P33261); assay: Inhibition of human CYP2C19 expressed in baculovirus-infected insect cells at 10 uM using Luciferin-H EGE as substrate in presence of NADPH by P450-Glo luminescence assay relative to control; format: ADME; settings: probe Luciferin-H EGE
In short: (§1)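 CYP enzymes as microsomal preparations from baculovirus-infected insect cells, run on the P450-Glo luminogenic substrate platform. A fall in light output indicates inhibition.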

[1] = Drug uptake in BALB/c mouse plasma at 20 mg/kg, po as cyclodextrin/PEG400 formulation measured after 1 hr by LC-MS method; format: ADME, organism-based
In short: (§2)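 BALB/c mice dosed either free (8% DMSO; 1 mg/kg IV or 20 mg/kg oral), or 20 mg/kg oral in 50% w/v hydroxypropyl-β-cyclodextrin, or 20 mg/kg oral in 25% cyclodextrins plus 50% PEG 400. Serial submandibular blood samples stored at -20°C. Plasma measured by isocratic LC-MS (acetonitrile:water 80:20, 0.2 ml/min), quantifier transition m/z 315.0>161.0.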

[2] = system: Trypanosoma brucei brucei; assay: Anti-parasitic activity against bloodstream form of Trypanosoma brucei brucei Lister 427 at 10 uM after 72 hrs by resazurin-based assay relative to control; format: functional; settings: Lister 427, 72 h
In short: (§3)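 Bloodstream-form T. brucei, modified resazurin-based viability assay. EC50 is the arithmetic mean of at least two independent determinations, each run in triplicate.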

Cytochrome P450 2D6 = Cytochrome P450 2D6 (Homo sapiens, UniProt P10635); assay: Inhibition of human CYP2D6 expressed in baculovirus-infected insect cells using Luciferin-ME EGE as substrate in presence of NADPH by P450-Glo luminescence assay; format: ADME; in short: as §1
[3] = Drug uptake in BALB/c mouse plasma at 20 mg/kg, po as 50% cyclodextrin formulation measured after 0.5 hrs by LC-MS method; format: ADME, organism-based; in short: as §2
[4] = Drug uptake in BALB/c mouse plasma at 20 mg/kg, po as cyclodextrin/PEG400 formulation measured after 0.75 hrs by LC-MS method; format: ADME, organism-based; in short: as §2
[5] = Drug uptake in BALB/c mouse plasma at 1 mg/kg, iv measured after 180 mins by LC-MS method; format: ADME, organism-based; in short: as §2
[6] = Drug uptake in BALB/c mouse plasma at 20 mg/kg, po measured after 1 hr by LC-MS method; format: ADME, organism-based; in short: as §2
[7] = Drug uptake in BALB/c mouse plasma at 1 mg/kg, iv measured after 60 mins by LC-MS method; format: ADME, organism-based; in short: as §2
[8] = Cytotoxicity against human […] cells assessed as cell growth by Cell titer-Glo assay; format: cell-based; settings: WI-38 cells
In short: (§4)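 A549 and WI-38 cells grown in DMEM with 10% v/v FCS, streptomycin 100 µg/ml and penicillin G 100 U/ml. Cell number read as cellular ATP by CellTiter-Glo luminescence. Growth 60–100% scored non-cytotoxic, 0–60% cytostatic, below 0 cytotoxic.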

Cytochrome P450 2C9 = Cytochrome P450 2C9 (Homo sapiens, UniProt P11712); assay: Inhibition of human CYP2C9 expressed in baculovirus-infected insect cells using Luciferin-H as substrate in presence of NADPH by P450-Glo luminescence assay
[9] = Drug uptake in BALB/c mouse plasma at 20 mg/kg, po as 50% cyclodextrin formulation measured after 1 hr by LC-MS method; format: ADME, organism-based; in short: as §2
[10] = Cytotoxicity against human […] cells assessed as cell growth at 10 uM by Cell titer-Glo assay relative to control; format: cell-based; settings: WI-38 cells, read-out: Activity; in short: as §4
[11] = Drug uptake in BALB/c mouse plasma at 1 mg/kg, iv measured after 45 mins by LC-MS method; format: ADME, organism-based; in short: as §2
[12] = Drug uptake in BALB/c mouse plasma at 20 mg/kg, po measured after 0.25 hrs by LC-MS method; format: ADME, organism-based; in short: as §2
[13] = Solubility of the compound in water measured after 18 hrs by UV-vis spectroscopic method; format: physicochemical
In short: (§5)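 Saturated suspensions prepared at 100 µM in water, 100 µM in PBS, 200 µM in PBS + 10% DMSO and 10 mM in PBS + 50% DMSO. Held 18 h at 25°C, passed through a 0.2 µm filter, then quantified by UV-Vis absorbance at 312 nm using the calculated extinction coefficient.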

[14] = Solubility of the compound in phosphate buffered saline with 50% DMSO measured after 18 hrs by UV-vis spectroscopic method; format: physicochemical; in short: as §5
CYP3A4 = CYP3A4 (Homo sapiens, UniProt P08684); assay: Inhibition of human CYP3A4 expressed in baculovirus-infected insect cells at 10 uM using Luciferin-PFBE as substrate in presence of NADPH by P450-Glo luminescence assay relative to control; format: ADME; settings: probe Luciferin-PFBE
[15] = Mitochondrial toxicity in human 786-O cells by mitotracker red chloromethyl-Xrosamine staining based-uptake method; format: cell-based, 786-0
In short: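 786-O renal carcinoma cells kept in RPMI-1640 with 2 mM glutamine, 10% v/v FCS, streptomycin 100 µg/ml and penicillin G 100 U/ml. Mitochondrial toxicity monitored by MitoTracker Red CMXRos uptake with high-content imaging.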

Cytochrome P450 2C19 = Cytochrome P450 2C19 (Homo sapiens, UniProt P33261); assay: Inhibition of human CYP2C19 expressed in baculovirus-infected insect cells using Luciferin-H EGE as substrate in presence of NADPH by P450-Glo luminescence assay; format: ADME; in short: as §1
[16] = system: Trypanosoma brucei brucei; assay: Anti-parasitic activity against bloodstream form of Trypanosoma brucei brucei Lister 427 after 72 hrs by resazurin-based assay; format: functional; settings: Lister 427, 72 h; in short: as §3
[17] = Drug uptake in BALB/c mouse plasma at 20 mg/kg, po as 50% cyclodextrin formulation measured after 0.25 hrs by LC-MS method; format: ADME, organism-based; in short: as §2
[18] = Drug uptake in BALB/c mouse plasma at 20 mg/kg, po measured after 0.5 hrs by LC-MS method; format: ADME, organism-based; in short: as §2
[19] = Half-life in BALB/c mouse at 20 mg/kg, po by LC-MS method; format: ADME, organism-based; settings: in vivo; in short: as §2
[20] = Drug uptake in BALB/c mouse plasma at 20 mg/kg, po as 50% cyclodextrin formulation measured after 24 hrs by LC-MS method; format: ADME, organism-based; in short: as §2
[21] = Cytotoxicity against human THP1 cells by MTT assay; format: cell-based; settings: THP-1 cells
In short: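 THP-1 cells differentiated to macrophages with PMA, viability read by colorimetric MTT. CC50 and NOAEL are the arithmetic mean of at least two independent determinations, each run in triplicate.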

Cytochrome P450 2D6, sequence (P10635 whole entry): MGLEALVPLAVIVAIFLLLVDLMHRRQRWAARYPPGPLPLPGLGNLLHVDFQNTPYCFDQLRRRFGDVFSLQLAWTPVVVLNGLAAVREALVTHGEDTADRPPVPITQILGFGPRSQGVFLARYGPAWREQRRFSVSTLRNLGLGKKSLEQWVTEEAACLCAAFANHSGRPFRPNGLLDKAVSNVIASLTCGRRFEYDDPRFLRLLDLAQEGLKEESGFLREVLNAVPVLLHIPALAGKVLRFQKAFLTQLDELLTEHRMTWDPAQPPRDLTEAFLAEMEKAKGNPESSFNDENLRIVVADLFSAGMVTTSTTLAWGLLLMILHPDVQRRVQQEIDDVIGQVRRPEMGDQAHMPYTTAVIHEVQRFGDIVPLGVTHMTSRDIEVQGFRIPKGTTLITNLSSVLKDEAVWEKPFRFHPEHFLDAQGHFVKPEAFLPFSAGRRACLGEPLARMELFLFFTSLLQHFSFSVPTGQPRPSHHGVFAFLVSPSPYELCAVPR
CYP2C19, sequence (P33261 whole entry): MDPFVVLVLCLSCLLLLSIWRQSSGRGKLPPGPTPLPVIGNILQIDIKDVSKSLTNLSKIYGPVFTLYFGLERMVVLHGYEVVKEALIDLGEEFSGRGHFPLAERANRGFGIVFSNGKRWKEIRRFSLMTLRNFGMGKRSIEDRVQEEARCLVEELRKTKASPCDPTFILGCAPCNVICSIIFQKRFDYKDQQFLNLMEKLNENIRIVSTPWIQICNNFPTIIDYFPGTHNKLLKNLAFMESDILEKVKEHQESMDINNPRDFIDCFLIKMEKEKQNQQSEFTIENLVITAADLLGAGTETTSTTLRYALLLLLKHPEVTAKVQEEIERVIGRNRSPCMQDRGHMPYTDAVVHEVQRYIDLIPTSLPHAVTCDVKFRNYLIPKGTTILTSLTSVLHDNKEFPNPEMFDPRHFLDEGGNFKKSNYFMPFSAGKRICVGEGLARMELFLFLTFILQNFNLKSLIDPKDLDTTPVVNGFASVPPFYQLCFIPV
Cytochrome P450 2C19, sequence (P33261 whole entry): as above
Cytochrome P450 2C9, sequence (P11712 whole entry): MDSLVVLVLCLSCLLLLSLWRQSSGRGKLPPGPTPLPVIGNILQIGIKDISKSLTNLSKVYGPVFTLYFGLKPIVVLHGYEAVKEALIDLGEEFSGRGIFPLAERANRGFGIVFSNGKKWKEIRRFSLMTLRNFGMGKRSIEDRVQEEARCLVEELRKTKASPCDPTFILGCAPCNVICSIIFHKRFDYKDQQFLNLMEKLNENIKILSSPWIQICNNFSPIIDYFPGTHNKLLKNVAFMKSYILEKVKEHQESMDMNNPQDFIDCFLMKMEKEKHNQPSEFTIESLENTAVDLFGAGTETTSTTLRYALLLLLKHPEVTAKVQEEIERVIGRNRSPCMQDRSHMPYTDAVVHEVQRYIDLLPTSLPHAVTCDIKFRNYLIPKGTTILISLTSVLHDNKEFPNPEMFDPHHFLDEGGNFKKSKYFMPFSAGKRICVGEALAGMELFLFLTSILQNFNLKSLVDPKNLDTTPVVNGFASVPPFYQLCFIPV
CYP3A4, sequence (P08684 whole entry): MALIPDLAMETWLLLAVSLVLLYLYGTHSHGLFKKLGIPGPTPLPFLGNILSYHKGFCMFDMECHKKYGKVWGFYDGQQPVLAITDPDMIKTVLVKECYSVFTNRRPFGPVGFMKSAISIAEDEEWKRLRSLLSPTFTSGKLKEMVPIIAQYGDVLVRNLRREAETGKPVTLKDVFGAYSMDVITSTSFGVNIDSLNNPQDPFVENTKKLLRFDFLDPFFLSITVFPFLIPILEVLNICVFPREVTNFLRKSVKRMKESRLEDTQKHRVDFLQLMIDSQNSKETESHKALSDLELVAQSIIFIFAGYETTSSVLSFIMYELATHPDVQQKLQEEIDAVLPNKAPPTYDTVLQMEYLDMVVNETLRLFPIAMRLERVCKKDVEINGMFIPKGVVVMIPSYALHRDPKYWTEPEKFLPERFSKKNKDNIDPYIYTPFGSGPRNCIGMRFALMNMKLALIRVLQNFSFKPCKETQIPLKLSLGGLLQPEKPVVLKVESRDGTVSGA

COc1cccc(/C=C/C(=O)c2cc(OC)c(OC)cc2O)c1
inhibition at 10 µM (CYP2C19): 49.2% | concentration at 1 h [1]: 18 nM | inhibition at 10 µM [2]: 100% | IC50 (Cytochrome P450 2D6): 6.8 µM | concentration at 0.5 h [3]: 563 nM | concentration at 0.75 h [4]: 11 nM | concentration at 3 h [5]: 5 nM | concentration at 1 h [6]: 9 nM | concentration at 1 h [7]: 21 nM | GI50 [8]: 10.8 µM | IC50 (Cytochrome P450 2C9): 42.1 µM | concentration at 1 h [9]: 69 nM | viability at 10 µM [10]: 96.1% | concentration at 0.75 h [11]: 23 nM | concentration at 0.25 h [12]: 270 nM | solubility at 18 h [13]: 0.91 µM (≈ 0.286 µg/mL) | solubility at 18 h [14]: 600 µM (≈ 189 µg/mL) | inhibition at 10 µM (CYP3A4): 12.4% | IC50 [15]: 14.5 µM | IC50 (Cytochrome P450 2C19): 7.7 µM | EC50 [16]: 4.2 µM | concentration at 0.25 h [17]: 1100 nM | concentration at 0.5 h [18]: 49 nM | half-life [19]: 12.6 min | concentration at 24 h [20]: 5 nM | CC50 [21]: 51 µM
